According to ChEMBL document CHEMBL3352173, “Optimization of pyrrolamide topoisomerase II inhibitors toward identification of an antibacterial clinical candidate (AZD5099)” (J Med Chem, 2014):
In brackets after ≈: the same amount, converted by molar mass.

Columns and labels:
Staphylococcus aureus [1] = assay: Antimicrobial activity against methicillin-resistant Staphylococcus aureus by broth microdilution/CLSI method; type: functional
Enterococcus faecalis [2] = assay: Antimicrobial activity against vancomycin-resistant Enterococcus faecalis by broth microdilution/CLSI method; type: functional
Enterococcus faecium = assay: Antimicrobial activity against Enterococcus faecium by broth microdilution/CLSI method; type: functional
Staphylococcus aureus [3] = assay: Antimicrobial activity against Staphylococcus aureus by broth microdilution/CLSI method; type: functional
Enterococcus faecalis [4] = assay: Antimicrobial activity against Enterococcus faecalis by broth microdilution/CLSI method; type: functional
Haemophilus influenzae [5] = assay: Antimicrobial activity against amoxicillin-resistant Haemophilus influenzae by broth microdilution/CLSI method; type: functional
Haemophilus influenzae [6] = assay: Antimicrobial activity against Haemophilus influenzae by broth microdilution/CLSI method; type: functional; details: Haemophilus influenzae; for MIC: read-out: MIC
[7] = target: T1, ATP-binding cassette sub-family C member 2 (Rattus norvegicus, UniProt Q63120); assay: Stimulation of ATPase activity of rat Mrp2 assessed as inorganic phosphate
[8] = Clearance in rat at 10 mg/kg, iv; type: ADME, organism-based; parameters: dose 10 mg/kg, route intravenous; details: in vivo
[9] = Percentage unbound in mouse plasma; type: ADME, cell-free
[10] = Solubility of the compound; type: physicochemical
Staphylococcus aureus [11] = assay: Antibacterial activity against methicillin-sensitive Staphylococcus aureus ARC516 infected in neutropenic CD1 mouse thigh model assessed as decrease in bacterial viable counts at 30 mg/kg, ip q24; type: functional; details: route intraperitoneal
DNA gyrase subunit B = DNA gyrase subunit B (Staphylococcus aureus, UniProt P0A0K8); assay: Inhibition of ATPase activity of Staphylococcus aureus GyrB
Outline: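 IC50 was determined against S. aureus GyrB in the routine screening assay. The enzyme concentration limits resolution below 10 nM.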

[12] = Dissociation constant, pKa of the compound; type: physicochemical
[13] = Bioavailability in CD1 mouse at 10 mg/kg, […]; type: ADME, organism-based; details: in vivo
[14] = Percentage unbound in rat plasma; type: ADME, cell-free
[15] = Ratio of MIC for methicillin, quinolone-resistant Staphylococcus aureus to fraction unbound in human plasma; type: ADME
Escherichia coli [16] = assay: Antimicrobial activity against Escherichia coli tolC- by broth microdilution/CLSI method; type: functional; details: Escherichia coli; read-out: MIC
Moraxella catarrhalis = assay: Antimicrobial activity against Moraxella catarrhalis by broth microdilution/CLSI method; type: functional; details: Moraxella catarrhalis; read-out: MIC
[17] = Bioavailability in Wistar rat at 10 mg/kg, […]; type: ADME, organism-based; details: in vivo
[18] = Clearance in CD1 mouse at 10 mg/kg, iv; type: ADME, organism-based; parameters: dose 10 mg/kg, route intravenous; details: in vivo
[19] = Percentage unbound in human plasma; type: ADME, cell-free
Staphylococcus aureus [20] = assay: Antimicrobial activity against methicillin, quinolone-resistant Staphylococcus aureus by broth microdilution/CLSI method; type: functional; details: Staphylococcus aureus; read-out: MIC
[21] = Bioavailability in dog at 10 mg/kg, iv; type: ADME, organism-based, Canis lupus familiaris; details: plasma
[22] = target: T1, ATP-binding cassette sub-family C member 2; assay: Inhibition of ATPase activity of rat Mrp2 assessed as inorganic phosphate
Streptococcus pneumoniae = assay: Antibacterial activity against Streptococcus pneumoniae by broth microdilution/CLSI method; type: functional; details: Streptococcus pneumoniae; read-out: MIC
[23] = AUC in methicillin-sensitive Staphylococcus aureus ARC516 infected in neutropenic CD1 mouse thigh model at 30 mg/kg, ip q24; type: ADME, organism-based; parameters: dose 30 mg/kg, route intraperitoneal; details: in vivo
Escherichia coli [24] = assay: Antimicrobial activity against wild-type Escherichia coli Eco523 by broth microdilution/CLSI method; type: functional; details: Escherichia coli, Eco523; read-out: MIC
[25] = Clearance in dog at 10 mg/kg, iv; type: ADME, organism-based, Canis lupus familiaris; parameters: dose 10 mg/kg, route intravenous; details: plasma
Staphylococcus aureus [26] = assay: Antibacterial activity against methicillin-sensitive Staphylococcus aureus ARC516 infected in ip dosed neutropenic CD1 mouse thigh model assessed as decrease in bacterial viable counts treated for q24; type: functional; details: ARC516, Thigh muscle
[27] = target: T2, ATP-binding cassette sub-family C member 2 (Homo sapiens, UniProt Q92887); assay: Stimulation of ATPase activity of human MRP2 assessed as inorganic phosphate
Mus musculus [28] = assay: fAUC in methicillin-sensitive Staphylococcus aureus ARC516 infected in neutropenic CD1 mouse thigh model at 30 mg/kg, ip q24; type: ADME, organism-based; parameters: dose 30 mg/kg, route intraperitoneal; details: in vivo
Staphylococcus aureus [29] = assay: Antimicrobial activity against methicillin-sensitive Staphylococcus aureus by broth microdilution/CLSI method; type: functional; details: Staphylococcus aureus; read-out: MIC
Streptococcus pyogenes = assay: Antimicrobial activity against Streptococcus pyogenes by broth microdilution/CLSI method; type: functional
[30] = Octanol-phosphate buffer distribution coefficient, log D of the compound at pH 7.4 by shake flask method; type: physicochemical
[31] = Percentage unbound in dog plasma; type: ADME, cell-free, Canis lupus familiaris
[32] = target: T2, ATP-binding cassette sub-family C member 2; assay: Inhibition of ATPase activity of human MRP2 assessed as inorganic phosphate
[33] = Clearance in Wistar rat at 10 mg/kg, iv; type: ADME, organism-based; parameters: dose 10 mg/kg, route intravenous; details: in vivo
[34] = AUC in methicillin-sensitive Staphylococcus aureus ARC516 infected in neutropenic CD1 mouse thigh model at 30 mg/kg, ip q6; type: ADME, organism-based; parameters: dose 30 mg/kg, route intraperitoneal; details: in vivo
Mus musculus [35] = assay: fAUC in methicillin-sensitive Staphylococcus aureus ARC516 infected in neutropenic CD1 mouse thigh model at 30 mg/kg, ip q6; type: ADME, organism-based; parameters: dose 30 mg/kg, route intraperitoneal; details: in vivo
Staphylococcus aureus [36] = assay: Antibacterial activity against methicillin-sensitive Staphylococcus aureus ARC516 infected in neutropenic CD1 mouse thigh model assessed as decrease in bacterial viable counts at 30 mg/kg, ip q6; type: functional; details: route intraperitoneal
Outline: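 Read-out is viable CFU recovered from the infected thigh after treatment. The change is expressed as log CFU relative to the bacterial burden at the start of treatment (the pre-treatment inoculum). Untreated infected controls are run in parallel and counted over the same infection-to-treatment interval.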

Staphylococcus aureus [37] = assay: Antibacterial activity against methicillin-sensitive Staphylococcus aureus ARC516 infected in ip dosed neutropenic CD1 mouse thigh model assessed as decrease in bacterial viable counts treated for q6; type: functional; details: ARC516, Thigh muscle
[38] = Clearance in TR-negative Wistar rat at 10 mg/kg, iv; type: ADME, organism-based; parameters: dose 10 mg/kg, route intravenous; details: in vivo

T1 sequence (Q63120 whole entry): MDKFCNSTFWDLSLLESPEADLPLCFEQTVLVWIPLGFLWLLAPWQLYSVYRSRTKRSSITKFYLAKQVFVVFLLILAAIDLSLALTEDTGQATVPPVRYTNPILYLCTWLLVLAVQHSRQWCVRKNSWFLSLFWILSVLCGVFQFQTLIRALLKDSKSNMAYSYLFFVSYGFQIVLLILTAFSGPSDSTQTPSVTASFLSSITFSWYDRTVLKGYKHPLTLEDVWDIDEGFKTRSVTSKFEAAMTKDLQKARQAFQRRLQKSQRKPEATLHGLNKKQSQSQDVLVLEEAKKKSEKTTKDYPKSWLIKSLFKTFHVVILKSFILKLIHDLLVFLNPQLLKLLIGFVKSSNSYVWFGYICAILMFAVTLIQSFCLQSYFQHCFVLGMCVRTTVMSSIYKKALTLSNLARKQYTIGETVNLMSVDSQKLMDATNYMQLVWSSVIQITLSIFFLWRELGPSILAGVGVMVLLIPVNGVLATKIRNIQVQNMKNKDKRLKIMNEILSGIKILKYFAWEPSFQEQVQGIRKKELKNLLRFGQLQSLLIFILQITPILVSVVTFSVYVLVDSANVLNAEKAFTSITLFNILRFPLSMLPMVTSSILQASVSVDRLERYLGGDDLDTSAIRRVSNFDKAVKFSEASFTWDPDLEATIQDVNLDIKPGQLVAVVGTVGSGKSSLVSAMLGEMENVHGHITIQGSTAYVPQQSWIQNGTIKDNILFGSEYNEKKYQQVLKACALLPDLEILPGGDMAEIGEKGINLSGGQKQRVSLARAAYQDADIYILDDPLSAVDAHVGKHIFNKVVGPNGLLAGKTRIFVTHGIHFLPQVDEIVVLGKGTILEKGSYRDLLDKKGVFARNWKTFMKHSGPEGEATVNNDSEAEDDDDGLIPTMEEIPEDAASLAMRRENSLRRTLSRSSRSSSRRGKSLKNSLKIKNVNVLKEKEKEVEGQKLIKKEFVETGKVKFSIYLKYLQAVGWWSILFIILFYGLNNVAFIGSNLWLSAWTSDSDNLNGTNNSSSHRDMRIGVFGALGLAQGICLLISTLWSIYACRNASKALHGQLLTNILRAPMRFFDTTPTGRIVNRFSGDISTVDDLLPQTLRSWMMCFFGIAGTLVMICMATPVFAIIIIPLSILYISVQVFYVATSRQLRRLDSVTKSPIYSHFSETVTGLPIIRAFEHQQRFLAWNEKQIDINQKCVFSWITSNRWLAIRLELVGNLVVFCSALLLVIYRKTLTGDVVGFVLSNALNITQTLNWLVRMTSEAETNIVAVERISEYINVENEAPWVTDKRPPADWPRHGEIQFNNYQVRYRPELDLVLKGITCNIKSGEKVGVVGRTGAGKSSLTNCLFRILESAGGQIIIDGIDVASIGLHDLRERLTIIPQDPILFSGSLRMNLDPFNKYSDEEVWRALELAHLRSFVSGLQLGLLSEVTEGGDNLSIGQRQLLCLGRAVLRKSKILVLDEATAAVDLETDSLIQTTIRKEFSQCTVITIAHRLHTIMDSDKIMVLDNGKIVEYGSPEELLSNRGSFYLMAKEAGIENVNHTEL
Chain of DNA gyrase subunit B (P0A0K8 whole entry): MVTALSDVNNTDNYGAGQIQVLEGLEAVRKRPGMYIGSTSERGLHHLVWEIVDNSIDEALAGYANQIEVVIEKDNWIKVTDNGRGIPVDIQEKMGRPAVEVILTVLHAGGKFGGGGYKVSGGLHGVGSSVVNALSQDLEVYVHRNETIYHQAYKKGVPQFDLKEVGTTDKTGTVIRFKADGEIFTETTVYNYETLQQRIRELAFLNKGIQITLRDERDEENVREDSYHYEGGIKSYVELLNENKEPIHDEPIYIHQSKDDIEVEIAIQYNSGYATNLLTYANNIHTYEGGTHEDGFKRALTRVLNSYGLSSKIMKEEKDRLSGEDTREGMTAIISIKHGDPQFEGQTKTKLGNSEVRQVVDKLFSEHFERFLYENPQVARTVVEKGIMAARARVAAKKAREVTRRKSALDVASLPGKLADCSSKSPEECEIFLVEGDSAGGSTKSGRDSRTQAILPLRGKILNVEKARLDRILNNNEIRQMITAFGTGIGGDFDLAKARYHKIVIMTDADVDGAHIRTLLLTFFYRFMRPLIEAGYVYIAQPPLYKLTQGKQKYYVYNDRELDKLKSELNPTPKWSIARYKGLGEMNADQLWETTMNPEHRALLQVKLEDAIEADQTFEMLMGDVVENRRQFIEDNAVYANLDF
T2 sequence (Q92887 whole entry): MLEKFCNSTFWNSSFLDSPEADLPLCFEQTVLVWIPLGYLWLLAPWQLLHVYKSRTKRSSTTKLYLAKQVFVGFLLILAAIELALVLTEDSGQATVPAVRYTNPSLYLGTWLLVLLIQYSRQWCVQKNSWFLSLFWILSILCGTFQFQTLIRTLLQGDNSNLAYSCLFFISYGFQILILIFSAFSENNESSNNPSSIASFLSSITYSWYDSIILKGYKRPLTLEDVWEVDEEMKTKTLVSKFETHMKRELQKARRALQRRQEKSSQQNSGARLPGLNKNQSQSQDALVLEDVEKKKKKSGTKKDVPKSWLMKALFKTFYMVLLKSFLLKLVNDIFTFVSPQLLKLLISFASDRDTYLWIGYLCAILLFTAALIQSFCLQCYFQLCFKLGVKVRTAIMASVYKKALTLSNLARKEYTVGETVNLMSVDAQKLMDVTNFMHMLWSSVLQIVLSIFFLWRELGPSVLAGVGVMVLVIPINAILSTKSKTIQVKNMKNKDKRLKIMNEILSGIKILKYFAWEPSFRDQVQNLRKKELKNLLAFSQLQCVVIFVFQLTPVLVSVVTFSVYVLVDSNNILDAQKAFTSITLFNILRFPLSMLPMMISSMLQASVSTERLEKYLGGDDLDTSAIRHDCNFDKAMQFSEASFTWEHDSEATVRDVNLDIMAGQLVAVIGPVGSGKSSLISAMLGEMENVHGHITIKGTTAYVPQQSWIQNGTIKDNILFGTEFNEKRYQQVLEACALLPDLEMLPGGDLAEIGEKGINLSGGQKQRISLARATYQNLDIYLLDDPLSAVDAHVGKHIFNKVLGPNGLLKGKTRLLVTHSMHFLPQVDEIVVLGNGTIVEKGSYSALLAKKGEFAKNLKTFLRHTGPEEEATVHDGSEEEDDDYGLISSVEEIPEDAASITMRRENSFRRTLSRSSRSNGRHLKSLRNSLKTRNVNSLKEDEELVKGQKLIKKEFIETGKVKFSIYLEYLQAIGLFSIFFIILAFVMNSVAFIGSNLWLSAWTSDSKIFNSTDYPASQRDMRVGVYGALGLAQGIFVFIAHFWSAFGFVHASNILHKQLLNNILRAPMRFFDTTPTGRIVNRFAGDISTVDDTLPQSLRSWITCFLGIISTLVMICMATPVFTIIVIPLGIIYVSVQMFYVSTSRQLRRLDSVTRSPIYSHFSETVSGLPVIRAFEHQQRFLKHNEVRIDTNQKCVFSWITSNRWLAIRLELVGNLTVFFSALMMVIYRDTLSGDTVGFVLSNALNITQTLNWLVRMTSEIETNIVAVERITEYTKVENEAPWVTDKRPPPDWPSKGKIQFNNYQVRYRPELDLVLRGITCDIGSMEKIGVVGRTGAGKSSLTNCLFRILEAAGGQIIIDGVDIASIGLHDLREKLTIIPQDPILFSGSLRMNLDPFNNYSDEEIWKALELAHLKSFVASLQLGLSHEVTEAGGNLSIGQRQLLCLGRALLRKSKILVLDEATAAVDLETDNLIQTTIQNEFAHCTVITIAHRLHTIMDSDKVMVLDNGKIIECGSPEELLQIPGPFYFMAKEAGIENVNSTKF

SMILES	clearance [8] [mL/min/kg]	fraction unbound [9]	solubility [10] [µM]	IC50 (DNA gyrase subunit B) [µM]	pKa [12]	bioavailability [13] [%]	fraction unbound [14]	Ratio [15]	MIC (Escherichia coli [16]) [µg/mL]	MIC (Moraxella catarrhalis) [µg/mL]	bioavailability [17] [%]	clearance [18] [mL/min/kg]	fraction unbound [19]	MIC (Staphylococcus aureus [20]) [µg/mL]	bioavailability [21] [%]	MIC (Streptococcus pneumoniae) [µg/mL]	MIC (Escherichia coli [24]) [µg/mL]	clearance [25] [mL/min/kg]	MIC (Staphylococcus aureus [29]) [µg/mL]	MIC (Streptococcus pyogenes) [µg/mL]	other results
C[C@H]1COc2c(N3CCN(C)CC3)c(F)cc3c(=O)c(C(=O)O)cn1c23.C[C@H]1COc2c(N3CCN(C)CC3)c(F)cc3c(=O)c(C(=O)O)cn1c23.O [LEVOFLOXACIN]	–	–	–	–	–	–	–	–	–	–	–	–	–	–	–	–	–	–	–	–	MIC90 (Staphylococcus aureus [1]): 64 µg/mL; MIC90 (Enterococcus faecalis [2]): 64 µg/mL; MIC90 (Enterococcus faecium): > 128 µg/mL; MIC90 (Staphylococcus aureus [3]): 32 µg/mL; MIC90 (Enterococcus faecalis [4]): 32 µg/mL; MIC90 (Haemophilus influenzae [5]): 0.015 µg/mL; MIC90 (Haemophilus influenzae [6]): 0.015 µg/mL
CO[C@H]1CN(c2nc(-c3ncnn3C)c(C(=O)O)s2)CC[C@H]1NC(=O)c1[nH]c(C)c(Cl)c1Cl	17	0.097	630 (≈ 324 µg/mL)	< 0.01	4.5	74	0.088	1.25	0.46 (≈ 0.894 µM)	0.026 (≈ 0.0505 µM)	65	7.4	0.032	0.04 (≈ 0.0778 µM)	70	0.007 (≈ 0.0136 µM)	32 (≈ 62.2 µM)	1.6	0.063 (≈ 0.122 µM)	0.016 (≈ 0.0311 µM)	EC50 [7]: 110 µM; deltalog10CFU (Staphylococcus aureus [11]): 1.54; IC50 [22]: > 200 µM; AUC [23]: 204000 ng·h/mL; MIC (Staphylococcus aureus [26]): 0.03 µg/mL (≈ 0.0583 µM); EC50 [27]: 140 µM; fAUC (Mus musculus [28]): 19800 ng·h/mL; logD [30]: 0.15; fraction unbound [31]: 0.2; IC50 [32]: > 200 µM; MIC (Haemophilus influenzae [6]): 0.12 µg/mL (≈ 0.233 µM)
CO[C@H]1CN(c2nc(-c3ncccn3)c(C(=O)O)s2)CC[C@H]1NC(=O)c1[nH]c(C)c(Cl)c1Cl	34	0.18	350 (≈ 179 µg/mL)	< 0.01	5.2	100	0.19	1.25	0.5 (≈ 0.978 µM)	0.031 (≈ 0.0606 µM)	100	22	0.096	0.12 (≈ 0.235 µM)	100	0.008 (≈ 0.0156 µM)	23 (≈ 45 µM)	1.9	0.09 (≈ 0.176 µM)	0.016 (≈ 0.0313 µM)	clearance [33]: 18 mL/min/kg; AUC [34]: 37600 ng·h/mL; fAUC (Mus musculus [35]): 6700 ng·h/mL; deltalog10CFU (Staphylococcus aureus [36]): -1.57; MIC (Staphylococcus aureus [37]): 0.06 µg/mL (≈ 0.117 µM); logD [30]: 0.54; clearance [38]: 9.3 mL/min/kg; fraction unbound [31]: 0.24; MIC (Haemophilus influenzae [6]): 0.2 µg/mL (≈ 0.391 µM)
